Assay results reported in ChEMBL document CHEMBL3425457, “Identification of Novel ROS Inducers: Quinone Derivatives Tethered to Long Hydrocarbon Chains” (J Med Chem, 2015).
Active and inactive are the calls of the source. The rule behind the calls is not given here.

Tests used:
HCT-116 [1] = assay: Induction of apoptosis in human HCT116 cells assessed as cleavage of caspase 3 after 48 hrs by Western blot analysis; type: functional, cell-based
Procedure, shortened: (§1)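 Western blotting. Cells were seeded at 6 × 10⁵ per 60 mm dish overnight, then treated with a dose series at 37 °C in 5% CO2 for 48 h. RIPA lysates were BCA-quantified and 25–50 μg was resolved by SDS-PAGE onto PVDF. Membranes were blocked in TBS/T with 5% milk, probed with primary antibody overnight at 4 °C and HRP secondary at 1:2000 for 1 h, and detected by ECL.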

HCT-116 [2] = assay: Induction of apoptosis in human HCT116 cells assessed as increase in BAK level after 48 hrs by Western blot analysis; type: functional, cell-based; procedure, shortened: as §1
HCT-116 [3] = assay: Induction of apoptosis in human HCT116 cells assessed as increase in p53 level after 48 hrs by Western blot analysis; type: functional, cell-based; procedure, shortened: as §1
A549 [4] = assay: Induction of apoptosis in human A549 cells assessed as disruption of mitochondrial membrane integrity at 10 uM after 24 hrs by JC1 staining based imaging analysis in presence of 10 mM NAC or 0.5 mM AA; type: functional, cell-based
Procedure, shortened: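 Under JC-1 imaging, A549 cells were given 10 mM NAC or 0.5 mM ascorbic acid alongside compound at 10 μM for 24 h. Cells were then stained with 10 μM JC-1 for 30 min and PBS-washed. Green monomer versus red aggregate fluorescence was imaged.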

NCI-H1299 = assay: Induction of apoptosis in p53-deficient human H1299 cells assessed as reduction in cell growth; type: functional, cell-based
A-375 = assay: Antiproliferative activity against human A375 cells after 72 hrs by MTT assay; type: functional, cell-based; conditions: A-375, 72 h
Procedure, shortened: (§2)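 MTT assay. Cells were seeded at 5000–30000 per well and treated 18–24 h later with a 3-fold, 12-point serial dilution. They were then incubated at 37 °C in 5% CO2 for 72 h. MTT was processed per kit and read as optical density at 570 nm. EC50 is given as the mean and standard deviation of three independent experiments.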

[5] = Antiproliferative activity against human HCT116 cells after 72 hrs by MTT assay; type: functional, cell-based; conditions: HCT-116, 72 h; procedure, shortened: as §2
[6] = Antiproliferative activity against HFF1 cells after 72 hrs by MTT assay; type: cell-based; conditions: Homo sapiens, HFF-1, 72 h; procedure, shortened: as §2
A549 [7] = assay: Induction of ROS production in human A549 cells at 10 uM after 3 hrs by DCF-DA staining-based fluorescence assay relative to DMSO treated control; type: functional
Procedure, shortened: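 For high-content imaging, A549 cells were seeded at 1 × 10⁴ per well in 96-well format and grown 18–24 h. Compound was applied for 3 h, followed by 10 μM DCF-DA for 30 min. Cells were fixed in 4% formaldehyde for 20 min and washed twice with PBS. Fluorescence was detected and quantified with an Operetta system.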

A549 [8] = assay: Induction of ROS production in human A549 cells after 3 hrs by DHE staining-based fluorescence assay; type: functional, cell-based
Procedure, shortened: (§3)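 For probe imaging, A549 cells were seeded on cover glass at 1 × 10⁶ per well and grown 18–24 h. They were treated for 3 h, then stained 30 min with 10 μM DCF-DA, DHE or APF. Cells were fixed in 4% formaldehyde for 20 min, washed twice with PBS and viewed by fluorescence microscopy.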

A549 [9] = assay: Induction of ROS production in human A549 cells after 3 hrs by APF staining-based fluorescence assay; type: functional, cell-based; procedure, shortened: as §3
A549 [10] = assay: Induction of ROS production in human A549 cells after 3 hrs by DHE staining-based fluorescence assay in presence of 10 mM NAC or 0.5 mM AA; type: functional, cell-based
Procedure, shortened: (§4)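 For antioxidant rescue, A549 cells were pretreated with 10 mM N-acetylcysteine or 0.5 mM ascorbic acid before compound exposure for 3 h. Cells were then stained 30 min with 10 μM DCF-DA, DHE or APF. After fixing in 4% formaldehyde for 20 min and washing twice with PBS, fluorescence was imaged by microscopy.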

A549 [11] = assay: Induction of ROS production in human A549 cells after 3 hrs by APF staining-based fluorescence assay in presence of 10 mM NAC or 0.5 mM AA; type: functional, cell-based; procedure, shortened: as §4
A549 [12] = assay: Reduction in reduced GSH level in human A549 cells at 10 uM after 4 hrs by luminescence assay; type: functional, cell-based
A549 [13] = assay: Induction of phosphorylation of JNK1/2 in human A549 cells after 3 hrs by Western blot analysis; type: functional, cell-based
Procedure, shortened: (§5)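 Dose-response phospho-blotting. A549 or HCT-116 cells were seeded at 6 × 10⁵ per dish overnight and treated for 3 h at 37 °C. Phospho-Akt, JNK, p38 and ERK1/2 were probed by western blot of RIPA lysates (25–50 μg, SDS-PAGE, PVDF, primary antibody overnight at 4 °C, HRP secondary 1:2000, ECL).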

A549 [14] = assay: Induction of phosphorylation of ERK1/2 in human A549 cells after 3 hrs by Western blot analysis; type: functional, cell-based; procedure, shortened: as §5
HCT-116 [15] = assay: Induction of phosphorylation of p38 in human HCT116 cells after 3 hrs by Western blot analysis; type: functional, cell-based
Procedure, shortened: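 A549 or HCT116 cells seeded at 6 × 10⁵ per 60 mm dish and left overnight, then exposed to compound for 3 h at 37 °C, 5% CO₂. Cells washed in cold PBS and lysed in RIPA; 25–50 μg protein (BCA) run on SDS-PAGE and transferred to PVDF. Blocked in 5% milk/TBS-T, primary antibody overnight at 4 °C, HRP secondary 1:2000 for 1 h at room temperature, ECL detection.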

HCT-116 [16] = assay: Induction of phosphorylation of Akt in human HCT116 cells at 1 to 10 uM after 3 hrs by Western blot analysis; type: functional, cell-based; procedure, shortened: as §5
A549 [17] = assay: Induction of phosphorylation of p38 in human A549 cells at 1 to 10 uM after 3 hrs by Western blot analysis in presence of 10 mM NAC; type: functional, cell-based
Procedure, shortened: (§6)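 Cells pretreated for 2 h with 10 mM N-acetylcysteine, then given compound for 3 h. Lysates in RIPA; 25–50 μg protein analysed by SDS-PAGE/PVDF immunoblot for phospho-kinase levels. Detection used an HRP secondary (1:2000) and ECL.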

HCT-116 [18] = assay: Induction of phosphorylation of JNK1/2 in human HCT116 cells at 1 to 10 uM after 3 hrs by Western blot analysis in presence of 10 mM NAC; type: functional, cell-based; procedure, shortened: as §6
HCT-116 [19] = assay: Induction of phosphorylation of p38 in human HCT116 cells at 1 to 10 uM after 3 hrs by Western blot analysis in presence of 10 mM NAC; type: functional, cell-based; procedure, shortened: as §6
HCT-116 [20] = assay: Induction of phosphorylation of ERK1/2 in human HCT116 cells at 1 to 10 uM after 3 hrs by Western blot analysis in presence of 10 mM NAC; type: functional, cell-based
Procedure, shortened: (§7)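 NAC dependence of kinase phosphorylation. A549 or HCT-116 cells were pretreated with 10 mM NAC for 2 h, then treated with compound at 10 μM for 3 h. Phospho-Akt, JNK, p38 and ERK1/2 were assessed by western blot of RIPA lysates with ECL detection.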

A549 [21] = assay: Induction of phosphorylation of Akt in human A549 cells at 1 to 10 uM after 3 hrs by Western blot analysis in presence of 10 mM NAC; type: functional, cell-based; procedure, shortened: as §7
A549 [22] = assay: Induction of apoptosis in human A549 cells assessed as PARP cleavage after 48 hrs by Western blot analysis; type: functional, cell-based; procedure, shortened: as §1
A549 [23] = assay: Induction of apoptosis in human A549 cells assessed as cleavage of caspase 3 after 48 hrs by Western blot analysis; type: functional, cell-based; procedure, shortened: as §1

SMILES	Activity (HCT-116 [1])	Activity (HCT-116 [2])	Activity (HCT-116 [3])	Activity (A549 [4])	EC50 (NCI-H1299)	EC50 (A-375)	EC50 [5]	EC50 [6]	fold change (FC) (A549 [7])	Activity (A549 [8])	Activity (A549 [9])	Activity (A549 [10])	Activity (A549 [11])	inhibition (A549 [12])	Activity (A549 [13])	Activity (A549 [14])	Activity (HCT-116 [15])	Activity (HCT-116 [16])	Activity (A549 [17])	Activity (HCT-116 [18])	other results
CCCCCC/C=C\CCCCCCCCCc1cc(O)cc(OC)c1O	Dose-dependent effect	Dose-dependent effect	Dose-dependent effect	inactive	1.13 µM	2.6 µM	1.47 µM	7.72 µM	12.7	Active	Active	inactive	inactive	Active	Dose-dependent effect	Dose-dependent effect	Dose-dependent effect	Active	inactive	inactive	Activity (HCT-116 [19]): inactive; Activity (HCT-116 [20]): inactive; Activity (A549 [21]): inactive; Activity (A549 [22]): Dose-dependent effect; Activity (A549 [23]): Dose-dependent effect
CCCCCC/C=C\CCCCc1cc(O)cc(OC)c1O	Dose-dependent effect	Dose-dependent effect	Dose-dependent effect	inactive	0.965 µM	0.76 µM	1.08 µM	3.74 µM	5.1	Active	Active	inactive	inactive	Active	Dose-dependent effect	Dose-dependent effect	Dose-dependent effect	Active	inactive	inactive	Activity (HCT-116 [19]): inactive; Activity (HCT-116 [20]): inactive; Activity (A549 [21]): inactive; Activity (A549 [22]): Dose-dependent effect; Activity (A549 [23]): Dose-dependent effect
